Results reported in ChEMBL document CHEMBL1123453, “Quinazoline antifolates inhibiting thymidylate synthase: benzoyl ring modifications” (J Med Chem, 1986).

Legend:
[1] = molecular target: T1, Thymidylate synthase (Mus musculus, UniProt P07607); assay: In vitro inhibition of L1210 thymidylate synthase with CB3717 as control
Outline: (§1)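 Thymidylate synthase purified from L1210 cells; IC50 determined, with CB3717 assayed as the reference control alongside each compound.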

[2] = tested on: L1210; assay: The compound was evaluated for the inhibition of growth of L1210 cells in culture; format: functional, cell-based; settings: Mus musculus
Outline: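 L1210 cells grown in culture; growth inhibition reported as the ID50 in μM.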

[3] = molecular target: T1, Thymidylate synthase; assay: In vitro inhibition of L1210 thymidylate synthase; outline: as §1
[4] = molecular target: T2, Dihydrofolate reductase (Mus musculus, UniProt P00375); assay: The compound was evaluated in vitro for inhibition of purified L1210 dihydrofolate reductase
T2 sequence (P00375 whole entry): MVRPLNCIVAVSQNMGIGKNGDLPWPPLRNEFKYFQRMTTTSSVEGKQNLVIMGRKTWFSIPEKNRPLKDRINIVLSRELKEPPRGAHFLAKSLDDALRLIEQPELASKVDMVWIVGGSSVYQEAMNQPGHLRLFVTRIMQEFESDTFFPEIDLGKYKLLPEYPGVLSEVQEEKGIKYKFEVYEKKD

T1 sequence (P07607 whole entry): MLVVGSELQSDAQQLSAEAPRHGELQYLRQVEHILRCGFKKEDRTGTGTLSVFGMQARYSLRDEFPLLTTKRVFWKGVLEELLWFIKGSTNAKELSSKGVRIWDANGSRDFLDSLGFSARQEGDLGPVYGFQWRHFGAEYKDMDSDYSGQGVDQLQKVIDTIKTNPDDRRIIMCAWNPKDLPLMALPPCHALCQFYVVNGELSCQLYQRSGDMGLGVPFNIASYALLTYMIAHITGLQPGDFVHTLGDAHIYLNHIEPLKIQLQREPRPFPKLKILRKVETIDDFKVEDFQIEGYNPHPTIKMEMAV

C#CCN(Cc1ccc2nc(N)nc(O)c2c1)c1ccc(C(=O)NC(CCC(=O)O)C(=O)O)c(C)c1 (configuration not stated)
IC50 [1]: 19 nM | IC50 [2]: 24 µM | IC50 [3]: 400 nM | IC50 [4]: 25 µM

C#CCN(Cc1ccc2nc(N)nc(O)c2c1)c1ccc(C(=O)NC(CCC(=O)O)C(=O)O)c(Cl)c1 (configuration not stated)
IC50 [1]: 14 nM | IC50 [2]: 12 µM | IC50 [3]: 30 nM | IC50 [4]: 11 µM

C#CCN(Cc1ccc2nc(N)nc(O)c2c1)c1ccc(C(=O)NC(CCC(=O)O)C(=O)O)cc1Cl (configuration not stated)
IC50 [1]: 14.4 nM | IC50 [2]: 72 µM | IC50 [3]: 5000 nM | IC50 [4]: 3 µM

C#CCN(Cc1ccc2nc(N)nc(O)c2c1)c1c(Cl)cc(C(=O)NC(CCC(=O)O)C(=O)O)cc1Cl (configuration not stated)
IC50 [1]: 14.4 nM | IC50 [2]: 37 µM | IC50 [3]: > 5000 nM | IC50 [4]: 3 µM

C#CCN(Cc1ccc2[nH]c(N)nc(=O)c2c1)c1ccc(C(=O)NC(CCC(=O)O)C(=O)O)cc1 (configuration not stated)
IC50 [2]: 7 µM
